Source: PubChem BioAssay (The Scripps Research Institute Molecular Screening Center)
M4 PAM: potentiates acetylcholine response at human M4 receptor. CHO-K1 hM4/Gqi5, Fluo-8 calcium fluorescence, ACh EC20; 0% = ACh EC20, 100% = maximal ACh. 0.4% of 360,000 active. activation, % at 3 µM. P08173;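 active = activation above its plate's cutoff, the mean activation of sample wells plus 3 SD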
Target sequence (P08173 whole entry, looked up): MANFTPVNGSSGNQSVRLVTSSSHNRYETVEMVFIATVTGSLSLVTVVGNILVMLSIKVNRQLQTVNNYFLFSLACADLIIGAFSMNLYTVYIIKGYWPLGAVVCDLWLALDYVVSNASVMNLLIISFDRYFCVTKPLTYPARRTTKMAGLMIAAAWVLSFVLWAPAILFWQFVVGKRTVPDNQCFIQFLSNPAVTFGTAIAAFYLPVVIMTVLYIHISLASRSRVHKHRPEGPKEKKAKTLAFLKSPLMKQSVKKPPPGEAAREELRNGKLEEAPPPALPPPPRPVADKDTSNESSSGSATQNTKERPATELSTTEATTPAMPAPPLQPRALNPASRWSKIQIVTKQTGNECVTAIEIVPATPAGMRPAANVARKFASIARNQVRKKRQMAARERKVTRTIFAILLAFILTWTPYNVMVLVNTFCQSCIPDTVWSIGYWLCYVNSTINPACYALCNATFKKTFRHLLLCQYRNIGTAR
CHRM5 PAM: CHRM5 positive allosteric modulation; activation, % at 3 µM; CHO-K1 hM5, Fluo-8 calcium, ACh EC20 PAM; 0% = ACh EC20, 100% = ACh EC100; AID 624038; 0.3% of 360,000 active; P08912;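 active = activation above the run cutoff, the mean activation of all test compounds plus 3 SD, cut at about 18% in these data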
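System: CHO-K1 hM5 cells. Reagent: acetylcholine, EC20 level. Compound dosing: single dose, 3 µM nominal final test concentration. Timing: Post-acetylcholine fluorescence recording 140 s. Detection: Fluo-8 calcium fluorescence. Read-out: % activation, ACh-normalized. Benchmarks: ACh EC20 and EC100 wells. Repeats: singlicate, one well per test compound.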
CHRM4 antagonist: blocks acetylcholine activation of human M4 receptor | inhibition, % at 3 µM | 0.73% of 360,000 active | AID 624125 | CHO-hM4 cells, ACh EC80, Fluo-8 calcium fluorescence;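 active = inhibition above its plate's cutoff, the mean inhibition of sample wells plus 3 SD, cut at about 27% in these data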;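 also: 0% = acetylcholine EC80 with DMSO and 100% = DMSO without agonist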
CHRM5 antagonist: antagonists of human muscarinic M5 receptor (CHRM5); inhibition, % at 3 µM; 0.59% of 360,000 active; AID 624040; CHO-hM5 cells, Fluo-8 calcium fluorescence, ACh EC80;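 active = inhibition above a per-plate cutoff, the mean of that plate's test compounds plus 3 SD, cut at about 27% in these data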;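 also: 0% = acetylcholine EC80 with DMSO and 100% = DMSO without agonist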
CHRM5 agonist: agonists of human muscarinic M5 receptor (CHRM5); CHO-K1 hM5 cells, Fluo-8 calcium fluorescence; 0% DMSO wells, 100% maximal acetylcholine response; activation, % at 3 µM; 0.19% of 360,000 active;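 active = activation above the run's mean over test compounds plus 3 SD, cut at about 23% in these data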;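 also: signal is peak over basal fluorescence ratio across the kinetic read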
CHRM4 agonist: agonists of human muscarinic M4 receptor (CHRM4) | P08173 | 0.14% of 360,000 active | AID 624127 | CHO-K1 hM4/Gqi5, Fluo-8 calcium fluorescence; vehicle 0%, full acetylcholine response 100% | activation, % at 3 µM;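 active = activation above the run mean over all test wells plus 3 SD, cut at about 32% in these data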;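 also: peak over basal fluorescence ratio per well then scaled between controls; 0% = DMSO wells and 100% = acetylcholine at EC100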
Numbers without * were called inactive. Sampled rows, rich in hits. Any-hit rate of the full collection: about 1.8%.

SMILES | M4 PAM | CHRM5 PAM | CHRM4 antagonist | CHRM5 antagonist | CHRM5 agonist | CHRM4 agonist
c1cc2c3c(cccc3c1)C(N1CCOCC1)=N2 | -7 | 9 | -1 | 12 | -5 | 1
COc1cc(C(=O)COC(=O)c2cc([N+](=O)[O-])ccc2N2CCOCC2)ccc1OC(F)F | -4 | -9 | 28* | 7 | -6 | 2
COc1ccccc1Nc1nnc(SCc2cc(=O)n3cc(C)ccc3n2)s1 | -2 | -12 | 8 | 16 | 0 | 14
CCN(C(=O)COC(=O)c1cccc(-n2cnnn2)c1)C1CCCCC1 | -10 | -4 | 6 | 16 | 4 | 5
Cn1cccc1CN1CCC[C@]2(N[C@H](c3ccccc3)[C@@H]3C(=O)N(Cc4ccccc4)C(=O)[C@@H]32)C1=O | -5 | -1 | -2 | 3 | 1 | 0
CCN1/C(=C/c2ccc3cc(C)cc(C)c3[n+]2CC)Sc2cc(C)ccc21 | -6 | -23 | 21 | 31* | 5 | 20
COc1ccc(N=C2CCS(=O)(=O)c3sccc32)cc1 | -4 | 5 | 6 | 3 | 0 | 2
O/C(=C\c1nc2ccccc2[nH]1)c1cccs1 | 6 | 3 | -4 | 4 | 1 | 3
CCCCN(CCCC)c1ccc(C(=O)c2ccccc2C(=O)O)c(O)c1 | -26 | -2 | 21 | 3 | 10 | 34*
O=C(c1ccco1)N1CCN(Cc2cc(=O)c(OCc3ccc([N+](=O)[O-])cc3)co2)CC1 | -7 | 3 | 31* | 7 | -2 | 0
COC(=O)[C@@H]1C[C@@]2(Br)c3ccccc3N(S(=O)(=O)c3ccccc3)[C@H]2N1C(=O)OC | -2 | -2 | 8 | 1 | 2 | 1
CC(=O)c1ccc(N2C(=NC(=O)C3CCCCC3)SC3CS(=O)(=O)CC32)cc1 (stereo not given) | 2 | 2 | -4 | 2 | -2 | 1
Cc1nc2c(C(F)(F)F)cccc2c2c1CCS2 | 4 | 19* | -5 | -5 | 4 | 0
CC(C)N(C)Cc1nnnn1CC(=O)NCCc1cccc(C(F)(F)F)c1 | -4 | 22* | -2 | 1 | 3 | 0
CC(=O)c1c(C)[nH]c(C(=O)COc2cc(C)ccc2C(C)C)c1C | -8 | -19 | 39* | 41* | 4 | 16
CC1=C(C)/C(=N\OS(=O)(=O)c2ccccc2)C=CC1=O | -10 | -5 | 67* | 30* | 21 | 16
N#CC(C#N)=C1C=CC=CN1/C(=C\c1ccco1)C(=O)c1ccc(Cl)cc1 | -12 | 2 | 55* | 8 | -3 | 3
CCCCN(C)C(=O)c1ccc(CS(=O)(=O)c2ccccc2C)o1 | 18* | 2 | -13 | -3 | 0 | 3
CC1CCCCN1CCCNC(=O)C1CCN(c2nc3ccccc3o2)CC1 (stereo not given) | -16 | 3 | 55* | 0 | -5 | 1
Cc1cc(NC(=O)CN2C(=O)NC(C)(c3ccc(OC(F)F)cc3)C2=O)no1 (stereo not given) | 10 | 2 | 6 | 7 | 19 | 10
O=C(NC(=S)NC(CO)Cc1ccccc1)c1ccc(F)cc1 (stereo not given) | 3 | 5 | -8 | -13 | -1 | 1
CN1CCC(N2CCN(C3CN(CCc4ccccc4)S(=O)(=O)C3)CC2)CC1 (stereo not given) | 0 | -3 | -4 | 4 | 0 | 0
Cc1sc(NC(=O)c2cccs2)c(C(N)=O)c1C | 18* | 4 | -1 | -3 | 0 | 1
OC1(C#CCN2CCCC2)c2ccccc2-c2ccccc21 | -56 | -32 | 47* | 51* | -21 | 1
CCCC(C)(C)C(=O)N1CCC1(C)C(=O)NS(=O)(=O)c1ccc(Cl)cc1 (stereo not given) | 12 | -6 | 1 | 13 | 0 | 0
CCc1nnc(NC(=O)c2ccncc2)s1 | 18* | 20* | -5 | -7 | -4 | 0
COc1cc(C(O)c2nc(-c3ccc(N(C)C)cc3)cs2)ccc1F (stereo not given) | -12 | -11 | 9 | 5 | 8 | 41*
O=c1[nH]c(C2CCN(S(=O)(=O)c3ccc([N+](=O)[O-])cc3)CC2)nc2c1nnn2Cc1ccccc1 | -2 | 4 | 7 | 6 | -3 | 2
